# Only some compounds are listed: those with a hit (about 3.9% of all), similar ones and a draw of the others.
# HSP90 inh: HSP90 refolding inhibition in rabbit reticulocyte lysate; inhibition, % at 5.6 µM; 0.91% of 290,000 active; luciferase refolding luminescence, 3 h;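 active = inhibition above the screen-wide mean plus 3 SD, computed separately per campaign, cut at about 16% in these data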;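 also: 0% = DMSO wells and 100% = 60 µM geldanamycin wells; inhibitors lower the luminescence because luciferase stays unfolded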
# HCV NS3 hel inh: blocks Hepatitis C virus NS3 helicase unwinding; inhibition, % at 10.9 µM; 0.56% of 290,000 active; NS3 helicase DNA unwinding, Cy5 molecular beacon fluorescence;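 active = inhibition above the mean of all tested compounds plus 3 SD, set per campaign, cut at about 35% in these data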;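 also: 0% = DMSO wells and 100% = thioflavine S control wells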
#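 Test system: hepatitis C virus NS3 helicase domain fragment enzyme. Also added: annealed dual-labelled DNA beacon duplex, ATP-started. Timing: 60 min unwinding reaction at 25 °C after ATP addition. Technique: Cy5 fluorescence. Measure: % inhibition of unwinding.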
# DNA FID counter-1: displaces DNA intercalator in HCV helicase counter-screen | DNA fluorescent intercalator displacement, fluorescence | 0.17% of 290,000 active | AID 1845 | inhibition, % at 7.9 µM;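 also: 0% = vehicle and 100% = reference compound; higher means more ethidium bromide displaced from hairpin DNA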
# HSF1 inhib: HSF1 inhibition; NIH3T3-HGL HSE-luciferase, MG132-induced, luminescence 8 h; hits give low values; activity change, negative = inhibition, % at 7.5 µM (by protocol); 0.77% of 300,000 active;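 active = more than half of replicate wells show activity change below -50%, luminescence cut by over half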;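 also: luciferase reports HSF-1 transcriptional activity via heat shock element; 0% = median of DMSO wells and -100% = zero luminescence signal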
# HSF-1 act: increases HSF-1 driven luciferase reporter signal. NIH3T3-HGL HSF-1 luciferase reporter, MG132, 8 h; 100% = twice DMSO control signal. activation, % at 9 µM. 1.7% of 300,000 active;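 active = mean replicate activation of at least 50% with a set share of replicates each reaching 50%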;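 also: 0% = median of the neutral control wells and 100% = twice that signal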
# core dimer inh: HCV core protein dimerization inhibition; TR-FRET GST/Flag-core106 dimerization, 1536-well; inhibition, % at 5 µM; 0.33% of 300,000 active; AID 1899;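 active = inhibition above the mean of all tested compounds plus 3 SD, set per screening campaign, cut at about 45% in these data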
#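 System: GST/Flag-tagged HCV core106 proteins. Incubation: compound-protein-antibody incubation 4 h at 22.5 °C. Technique: HTRF with 340 nm excitation, 617/671 nm emission. Medium: KF-containing HEPES buffer, pH 7.45, DTT, CHAPS, BSA. Read-out: inhibition (%) from 671 over 617 nm ratio. Also added: Eu(K)-anti-GST 90 ng/mL plus XL665-anti-Flag 1 µg/mL.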
# NS3 hel confirm: HCV NS3 helicase inhibition, confirmation assay; shares compounds with HCV NS3 hel inh; NS3 helicase DNA unwinding, Cy5 molecular beacon fluorescence; inhibition, % at 10.9 µM; 31% of 1,600 active;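 active = inhibition above the mean of all tested compounds plus 3 SD, cutoff set per campaign, cut at about 36% in these data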
# DNA FID counter-2: intercalator displacement, NS3 helicase counter-screen | shares compounds with HCV NS3 hel inh | 4% of 1,600 active | inhibition, % at 7.9 µM | DNA fluorescent intercalator displacement, fluorescence;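 also: 0% = vehicle and 100% = reference compound; higher means more displacement of ethidium bromide from the DNA hairpin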
# The depositor's hits bear a star; x = not tested or not shown. Rule as the data show it, unless noted: active = inhibition above about 37%; inactive = the rest.
SMILES,HSP90 inh,HCV NS3 hel inh,DNA FID counter-1,HSF1 inhib,HSF-1 act,core dimer inh,NS3 hel confirm,DNA FID counter-2
Cc1ccc(NC(=O)CCC(=O)NNC(=O)c2ccccc2Cl)c(C)c1,1,3,-5,-5,26,0,x,x
Cc1cc(-c2nc3c4c5c(sc4[nH]c(=O)n3n2)CCC5)c(C)o1,-1,41*,-21,-10,-11,55*,76*,8
Nc1cc(-c2ccc(OC(F)(F)F)cc2)nn1-c1ccc(Cl)c(Cl)c1,0,0,12,-4,-2,-5,x,x
CC1CCCCC12NC(=O)N(CC(=O)Nc1ccccc1N1CCOCC1)C2=O (stereo unspecified),5,9,-15,-2,-1,1,x,x
O=c1c(N2CCOCC2)c(N2CCOCC2)c1=O,-1,9,-2,4,3,-2,x,x
CC(C)N(C(=O)CSc1nn2c(=O)c(C(C)(C)C)nnc2s1)c1ccccc1,3,5,-13,-2,13,1,x,x
Cc1ccc(C2=NC(=O)/C(=C/c3cc(O)c(O)c(Br)c3)S2)cc1,-7,53*,-6,x,x,x,-17,6
CCCc1nc2ccccc2n2cc3c(=O)n(C)c(=O)n(C)c3c12,5,4,-1,x,x,x,x,x
COc1ccc(C(=O)Nc2cccnc2)cc1S(=O)(=O)N1CCOCC1,1,2,0,-3,-8,-5,x,x
CCN(CC)c1ccc2c(-c3ccc(S(=O)(=O)O)cc3S(=O)(=O)[O-])c3ccc(=[N+](CC)CC)cc-3oc2c1,-5,51*,x,-18,-22,68*,84*,x
Cc1cc(NS(=O)(=O)c2ccc(NC(=O)CCc3ccccc3)cc2)no1,1,41*,-21,-13,-13,4,-31,-13
CC1(C)CC(=O)C2(CC3=C(CC(C)(C)CC3=O)O2)C(=O)C1,-1,5,-2,-8,9,1,x,x
COc1ccc(NC(=O)[C@@H](NC(=O)N2C[C@H]3C[C@@H](C2)c2cccc(=O)n2C3)C(C)C)cc1OC,-2,-2,-8,7,9,0,x,x
CC(C)C(=O)N1CCN(CCN2C(=O)c3cccc4cccc(c34)C2=O)CC1,-2,1,-24,7,17,x,x,x
COc1ccc(S(=O)(=O)Nc2cccc(SC)c2)cc1OC,3,9,-11,-2,-3,-2,x,x
CCN(CC)C(=O)CSC1=N/C(=C/c2ccco2)C(=O)N1c1ccc(OC)c(Cl)c1,4,38*,-26,45,67*,51*,-9,-28
COc1ccc(CCNC(=O)c2ccc3nc(-c4ccco4)c(-c4ccco4)nc3c2)cc1OC,4,52*,-21,x,x,57*,41*,-8
O=C(Nc1nc2c(F)cc(F)cc2s1)C1CC(=O)N(Cc2ccco2)C1 (stereo unspecified),2,41*,-10,5,8,21,-8,-27
O=C(O)c1cc(Cl)c(Cl)cc1C(=O)N1CCOCC1,-1,-17,3,-9,-13,0,x,x
CC(=O)C1=C(O)C(=O)N(c2cc(C(C)(C)C)on2)C1c1ccc(Br)cc1 (stereo unspecified),-1,38*,-29,8,18,5,68*,-12
CCOC(=O)NC1=NCC(C)(C)S1,x,x,x,-5,-5,x,x,x
O=C(Nc1nnc(-c2ccco2)s1)C1CCCCC1,2,-2,-3,21,29,2,x,x
Cc1cc2c(NC(=O)Nc3ccc(C(F)(F)F)cc3)cccc2nn1,1,-2,2,-6,4,-3,x,x
CCC(=O)Nc1ccc(C(=O)CSc2nnc(-c3ccccc3F)n2C2CC2)cc1,1,52*,-25,12,38,40,-6,-21
CC(=O)c1cccc(NS(=O)(=O)c2ccc(C(=O)Nc3ccccc3)cc2)c1,8,42*,-24,-2,-7,-20,-18,-2

# Bioassay records deposited in PubChem by several laboratories.
